EWS-Fli inh – EWS/Fli-driven NR0B1 reporter inhibitors, primary screen, A673 cells, NR0B1 luciferase, luminescence, MLPCN library; AID 651661, 2012; hit rate 0.67% among 350,000; viability-normalised; inhibition, % at 12.6 µM;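 active = mean inhibition of at least 50% after viability correction, with every replicate also passing that limit; inconclusive = mean reaches 50% but only one of two replicates passes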;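 also: firefly luciferase signal divided by Alamar Blue viability fluorescence both relative to DMSO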
PGC1a acetyl inh – inhibitors of PGC1a acetylation signal, primary screen, cell-based, U2OS, AlphaScreen, inhibitor mode. AlphaScreen anti-acetyl-lysine; with virally co-expressed GCN5 acetyltransferase. inhibition, % at 15.6 µM. hit rate 0.17% among 350,000;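 active = every replicate shows inhibition of at least 40%; inconclusive = mean inhibition at least 40% but some replicate below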
PAX8 inh HTS – inhibitors of PAX8-driven TPO luciferase reporter, primary screen, RMG-I cells, single concentration; SteadyGlo, 24 h; hit rate 1.2% among 360,000; inhibition, % at 12.6 µM;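 active = mean replicate inhibition at least 60% with every replicate also reaching 60%; inconclusive = only one of the two criteria is met; inactive = mean below 60% and not all replicates reaching 60%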;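 also: luciferase light reporting Pax8 driven TPO promoter activity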
FGF22 binding – binders of human FGF22 protein, primary screen, FGF22 synaptogenesis inhibitor project, biophysical, thermal shift, single point. recombinant FGF22 thermal shift, SYPRO orange fluorescence; percent of sucrose octasulfate shift, DMSO zero. activity (Tm shift, normalised), % at 9.99 µM. AID 651658, 2012. hit rate 1.5% among 340,000;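 active = mean Tm shift, scaled 0 neutral to 100 positive control, at about 1.3% or above, every replicate too, limit read from the data; inconclusive = no clear call, values can overlap the other calls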
Target sequence (Q9HCT0 whole entry, looked up): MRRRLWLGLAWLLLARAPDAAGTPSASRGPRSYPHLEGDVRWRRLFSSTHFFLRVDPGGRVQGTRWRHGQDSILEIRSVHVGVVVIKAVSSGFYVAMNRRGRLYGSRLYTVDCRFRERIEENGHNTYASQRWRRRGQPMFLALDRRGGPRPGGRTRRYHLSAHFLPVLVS
HIV Env fusion – inhibitors of HIV-1 Env-driven cell-cell fusion, primary screen, HeLa-JRFL effector, CEM21 target cells, luciferase. hit rate 1.1% among 360,000. AID 651610, 2012. inhibition, % at 12.3 µM;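 active = mean replicate inhibition score of at least 50 and every replicate individually at or above 50; inconclusive = only one of the two criteria met; inactive = mean below 50 and not all replicates reaching 50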
FN deposition inh – inhibitors of fibronectin matrix deposition, primary screen, AH1F cells, Alexa488-fibronectin fluorescence, plate reader | AID 743247, 2014 | inhibition, % at 12.6 µM | hit rate 0.086% among 350,000 | AH1F fibroblasts, overnight;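 active = mean inhibition across replicates of 30% or more, regardless of how many single replicates reach that level; inconclusive = mean under 30% yet at least half of replicates reach 30%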
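Material: AH1F fibroblasts assembling fluorescent fibronectin matrix; amount: 10000 AH1F cells/well; medium: DMEM, 2% serum; reagent: Alexa488-fibronectin, 24 nM final in well; dosing: single compound dose, delivered by pin transfer; incubation: 1 h adhesion, overnight exposure; detection: fluorescence after three HBSS washes, excitation 485 nm, emission 525 nm; measure: fibronectin deposition inhibition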
Each line names hits and unclear results; the compound was inactive in the other large screens; [ ] = dose if it differs, or a comment. The list is not random: actives were taken first. Their share in the collection is about 3.1%.

Cc1cc(C)n(-c2ccc(C(=O)O)cc2)n1	none (no result: EWS-Fli inh, PGC1a acetyl inh, FGF22 binding, HIV Env fusion)
COc1cccc(-c2ncc3ccccc3c2COC(=O)N(C)C)c1	HIV Env fusion 61
COCC(=O)N1[C@@H](CO)[C@@H](c2ccccc2)C12CN(Cc1ccccc1)C2	none (no result: HIV Env fusion, FN deposition inh)
O=[N+]([O-])c1ccc(C2CCCC/C2=N/OCc2ccc(F)cc2)c([N+](=O)[O-])c1 (centres undefined)	HIV Env fusion 64.8 (no result: EWS-Fli inh, PAX8 inh HTS, FGF22 binding, FN deposition inh)
O=C(C[C@H]1CC[C@@H]2[C@H](COC[C@H](O)CN2Cc2ccccc2)O1)NCc1ccccc1Cl	none (no result: HIV Env fusion)
CCCCn1c(SCC(=O)Nc2ccc3c(c2)OCO3)nc2c1c(=O)n(C)c(=O)n2C	HIV Env fusion 79 (no result: EWS-Fli inh, PAX8 inh HTS, FGF22 binding, FN deposition inh)
CCOC(=O)c1ccc(NC(=S)NCCc2ccccc2F)cc1	FGF22 binding 44.0
C[C@@H]1CN([C@@H](C)CO)C(=O)c2cc(NC(=O)Cc3ccccc3)ccc2O[C@@H](C)CCCCO[C@@H]1CN(C)Cc1ccc(C(F)(F)F)cc1	PAX8 inh HTS 96.6 (no result: FN deposition inh)
CCCNC(=O)N1[C@H](CNC(=O)CC)[C@@H](c2ccc(C3=CCCC3)cc2)[C@@H]1CO	none (no result: HIV Env fusion)
CCOc1ccc(-c2cc(CCCC(=O)NCc3ccco3)no2)cc1	EWS-Fli inh 71.5
CCOCCCNC(=S)NCCNc1nc2ccc(C)cc2cc1C#N	FGF22 binding 43.7 (no result: PGC1a acetyl inh)
CCCCCCCCN1C(=O)[C@H](CC(=O)NCc2ccc(OC)c(OC)c2)C[C@@]2(C(=O)OC)CCCCC=C12	HIV Env fusion 118 (no result: PGC1a acetyl inh)
C=CCNc1nc(Cl)nc(Nc2ccc(OC)cc2OC)n1	FGF22 binding 43
CO[C@H]1CC[C@@H]2CCN(C)C(=O)CCCN(C)C(=O)c3cccc(C#N)c3OC[C@@H]1O2	none (no result: PGC1a acetyl inh)
CS(=O)(=O)N1[C@@H](C#N)[C@@H](c2ccccc2-c2ccccc2)[C@@H]1CO	none (no result: HIV Env fusion)
CCN1[C@@H]2c3ccc(C4=CCCCC4)c(=O)n3C[C@H]1[C@H](CO)[C@H]2C(=O)N1CCc2ccccc2C1	none (no result: PGC1a acetyl inh, PAX8 inh HTS, FGF22 binding, HIV Env fusion, FN deposition inh)
C[C@H]1CCCCO[C@@H](CN(C)Cc2ccc(C(=O)O)cc2)[C@@H](C)CN([C@@H](C)CO)C(=O)c2cc(NS(=O)(=O)c3ccc(Cl)cc3)ccc2O1	PAX8 inh HTS 87
CN1c2ccc(Br)cc2[C@H]2[C@H](CCN2C(=O)Nc2cc(F)ccc2F)[C@H]1CO	none (no result: HIV Env fusion)
C=CCNC(=O)c1ccccc1NC(=O)COc1ccc(OC)cc1	FGF22 binding 43.7 (no result: PGC1a acetyl inh)
COc1cc(/C=N/NC(=O)c2cc(-c3c(C)nn(-c4ccccc4)c3C)n[nH]2)ccc1O	PAX8 inh HTS 69.4 (no result: PGC1a acetyl inh)
O=C(CNc1ccc(F)cc1)c1ccccc1	HIV Env fusion 106.1
CN(C)N=Nc1nc[nH]c1C(N)=O	PAX8 inh HTS 102
CC1(C)CC(Cc2ccc(Cl)nc2)N(C(=O)OC(C)(C)C)C1 (centres undefined)	FGF22 binding 43.5
COc1ccc2[nH]c3c(c2c1)CC(C)NC3=O (centres undefined)	none (no result: PGC1a acetyl inh)
C[C@H]1CN([C@@H](C)CO)C(=O)c2cc(C#CC3CC3)cnc2O[C@H]1CN(C)C(=O)CC1CC1	none (no result: PAX8 inh HTS)
N#Cc1ccc(NC(=O)COC(=O)c2cccc(S(=O)(=O)N3CCCC3)c2)cc1	FGF22 binding 43
O=C(Nc1ccc(Cl)cn1)c1ccc([N+](=O)[O-])o1	FGF22 binding 43
COc1cc(/C=N/Nc2nc(Nc3ccccc3)nc(-n3nc(C)cc3C)n2)cc(OC)c1OC	PAX8 inh HTS 80
CC(Oc1cccc(Br)c1)C(=O)NNC(=O)c1ccccn1 (centres undefined)	none (no result: EWS-Fli inh, PAX8 inh HTS, FGF22 binding, HIV Env fusion, FN deposition inh)
COc1ccc2c3c(n(C)c2c1)[C@H](CO)N(C(=O)c1cccnc1)CC31CCN(S(=O)(=O)c2ccccc2)CC1	none (no result: PAX8 inh HTS, HIV Env fusion, FN deposition inh)
COc1ccccc1C1c2ccc3ccccc3c2Oc2ncn(CCN(C)C)c(=N)c21 (centres undefined)	none
COC(=O)C[C@H]1CC[C@H]2[C@H](COc3ccc(NC(=O)Nc4ccc(C#N)cc4)cc3C(=O)N2C)O1	none
CCCCCC(=O)N1C[C@H](n2cc(-c3ccc(F)cc3)nn2)[C@@H](O)C[C@@H]1c1ccc(Cl)cc1	PAX8 inh HTS 82
C[C@H](CO)N1C[C@H](C)[C@H](CN(C)Cc2ccc3c(c2)OCO3)OCc2ccccc2-c2ccccc2C1=O	none
CC1CN(C(=O)c2cc(S(=O)(=O)N(C)c3ccc(F)cc3)ccc2Cl)CC(C)O1 (centres undefined)	HIV Env fusion 61 (no result: FN deposition inh)
C[C@H](CO)N1C[C@H](C)[C@H](CN(C)S(=O)(=O)c2ccccc2)Oc2ccc(NC(=O)Nc3ccccc3)cc2CC1=O	HIV Env fusion 80[16.7 µM] (no result: FN deposition inh)
C[C@H]1CN([C@@H](C)CO)C(=O)c2cc(C#CC(C)(C)O)cnc2O[C@@H]1CN(C)Cc1cncnc1	none (no result: PAX8 inh HTS)
O=C(C[C@@H]1C[C@@H]2c3cc(NC(=O)c4cccnc4)ccc3O[C@@H]2[C@H](CO)O1)NCc1ccc(Oc2ccccc2)cc1	none (no result: FN deposition inh)
COCCN(C[C@H]1[C@H](c2ccccc2)[C@@H](CO)N1C(C)=O)C(=O)c1ccncc1	none (no result: HIV Env fusion)
NC(=O)c1oc2ccccc2c1NC(=O)c1ccc([N+](=O)[O-])o1	PAX8 inh HTS 74
CC(C)(C)c1nc(SCC(=O)N2CC(=O)Nc3ccccc32)c2ccccc2n1	FGF22 binding 44 (no result: PGC1a acetyl inh)
COC(=O)c1[nH]c2c(c1C)C(=O)CC(c1cc(OC)ccc1OC)C2 (centres undefined)	EWS-Fli inh 54
Cn1cnc(S(=O)(=O)N[C@@H]2CC[C@@H](CC(=O)N3CCN(c4ccccc4)CC3)O[C@H]2CO)c1	none
Cn1c(=O)c2cc(NC(=O)NCc3ccc(F)cc3)ccc2n1C/C=C/c1ccccc1	EWS-Fli inh 56.4 (no result: PGC1a acetyl inh)
Cc1cc(C([O-])=C(C(=S)Nc2ccccc2)[n+]2ccccc2)c(C)n1-c1ccccc1	none (no result: PGC1a acetyl inh)
C[C@@H]1CCCCO[C@@H](CN(C)Cc2ccccc2)[C@@H](C)CN([C@@H](C)CO)C(=O)c2cc(NS(=O)(=O)c3ccc(Cl)cc3)ccc2O1	PAX8 inh HTS 76 (no result: FGF22 binding)
N#C[C@H]1[C@H](c2ccc(-c3cccnc3)cc2)[C@@H](CO)N1C(=O)C1CC1	none
COc1ccc(OCC(=O)Nc2ccc(N3CCOCC3)c(Cl)c2)cc1	none (no result: EWS-Fli inh, PAX8 inh HTS, FGF22 binding)
CC(=C/c1ccc(C(C)C)cc1)/C=N/NC(=O)c1ccncc1	FGF22 binding 43.3
O=C(Cc1ccccc1)N1CC[C@@H]2[C@H]1c1cc(C#Cc3ccccc3)ccc1N[C@@H]2CO	none (no result: HIV Env fusion)
COc1ccc(COC(=O)C2=C(C)NC(=O)NC2c2ccc(OC)cc2)cc1 (centres undefined)	HIV Env fusion 72.3
Fc1cc2[nH]c(=S)[nH]c2cc1Cl	HIV Env fusion 56.7 (no result: PGC1a acetyl inh)
Cc1ccc2nc3n(c(=O)c2c1)-c1cc2ccccc2cc1C(=O)NC3Cc1ccc(O)cc1 (centres undefined)	EWS-Fli inh 62.1 (no result: HIV Env fusion)
O=C(Cn1ncc(Cl)c(Cl)c1=O)NCC1CCCCC1	EWS-Fli inh inconclusive
C[C@@H]1CN([C@@H](C)CO)C(=O)c2cccc(NC(=O)NC3CCCCC3)c2O[C@@H]1CN(C)Cc1ccc2c(c1)OCO2	none (no result: FGF22 binding)
O=C(Nc1ccc(Cl)cc1)N[C@@H]1CC[C@@H](CCNC(=O)c2cc(Cl)cc(Cl)c2)O[C@H]1CO	none (no result: FGF22 binding, HIV Env fusion)
